From ChEMBL document CHEMBL4834419 (J Med Chem, 2021)
Values after ≈ are worked out from the molar mass of the structure shown.

Legend:
[1] = Plasma concentration in mouse at 10 mg/kg, po measure after 3 hrs; assay type: ADME, organism-based
Method in brief: (§1)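 Mice, n = 3, received a single oral dose of 10 mg/kg in water with 1% hydroxypropyl methylcellulose/Tween 80 (99:1). Tail-vein blood was drawn at 30 and 60 min and tissue collected at 3 h. Compound was quantified by LC−MS and PK derived by noncompartmental analysis.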

[2] = system: HepG2; assay: Cytotoxicity against human HepG2 cells assessed as reduction in cell viability up to 100 uM incubated for 48 hrs by WST-1 assay; assay type: cell-based; conditions: hepg2, 48 h
Method in brief: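 HepG2 cells were seeded at 3 × 10⁴/well and grown 24 h. Medium was then switched to DMEM with 1% FCS containing compound in 0.1% DMSO; 0.1% DMSO alone was the negative control. After 48 h, WST-1 was added and absorbance read at 450/620 nm after 45 min. Four experiments in duplicate.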

[3] = system: HepG2; assay: Cytotoxicity against human HepG2 cells assessed as reduction in cell viability incubated for 48 hrs by WST-1 assay; conditions: HepG2, 48 h
[4] = molecular target: T1, Retinoic acid receptor RXR-gamma (Homo sapiens, UniProt P48443); assay: Agonist activity at human RXRgamma transfected in human HEK293T cells co-expressing pFR/pRL-Luc incubated for 14 to 16 hrs by hybrid reporter gene assay; assay type: cell-based
T1 sequence (P48443 whole entry): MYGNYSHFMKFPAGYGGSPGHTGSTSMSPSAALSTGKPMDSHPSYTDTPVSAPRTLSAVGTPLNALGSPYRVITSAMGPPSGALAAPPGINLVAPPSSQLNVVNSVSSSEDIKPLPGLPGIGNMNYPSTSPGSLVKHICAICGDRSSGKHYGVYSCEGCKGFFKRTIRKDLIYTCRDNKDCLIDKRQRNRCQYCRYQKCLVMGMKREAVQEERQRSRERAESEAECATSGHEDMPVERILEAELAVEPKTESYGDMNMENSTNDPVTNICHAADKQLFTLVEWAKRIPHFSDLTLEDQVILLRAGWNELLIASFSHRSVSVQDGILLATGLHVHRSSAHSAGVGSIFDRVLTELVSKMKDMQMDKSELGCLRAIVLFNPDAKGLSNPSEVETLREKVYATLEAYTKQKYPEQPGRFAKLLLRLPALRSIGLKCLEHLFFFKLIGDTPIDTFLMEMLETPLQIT

[5] = molecular target: T2, Bile acid receptor (Homo sapiens) (UniProt Q96RI1); assay: Agonist activity against human FXR in human HEK293T cells co-expressing pFR/pRL-Luc assessed as receptor activation at 10 uM incubated for 14 to 16 hrs by hybrid reporter gene assay relative to bexarotene; assay type: cell-based; conditions: filed as agonist, time 14-16 hrs
T2 sequence (whole entry): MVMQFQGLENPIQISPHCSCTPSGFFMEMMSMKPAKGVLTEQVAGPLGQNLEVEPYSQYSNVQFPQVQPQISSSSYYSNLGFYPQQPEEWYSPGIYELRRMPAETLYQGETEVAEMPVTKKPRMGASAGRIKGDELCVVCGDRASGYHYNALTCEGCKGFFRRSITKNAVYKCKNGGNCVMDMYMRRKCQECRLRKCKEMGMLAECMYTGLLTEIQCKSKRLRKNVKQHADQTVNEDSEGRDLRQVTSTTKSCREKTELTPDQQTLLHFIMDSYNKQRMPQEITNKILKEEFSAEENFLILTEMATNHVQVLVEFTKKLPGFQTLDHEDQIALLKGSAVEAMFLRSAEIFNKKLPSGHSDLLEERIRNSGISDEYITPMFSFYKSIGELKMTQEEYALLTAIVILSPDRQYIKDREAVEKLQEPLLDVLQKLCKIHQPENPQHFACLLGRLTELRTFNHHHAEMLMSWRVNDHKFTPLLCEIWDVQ
Method in brief: (§2)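 Gal4 hybrid reporter assay in HEK293T cells, seeded 24 h before transfection (Lipofectamine LTX, Opti-MEM) with pFR-Luc, pRL-SV40 and pFA-CMV plasmid carrying the hinge region and LBD of the human receptor. After 5 h, compound added in 0.1% DMSO, with 0.1% DMSO alone as untreated control. Dual-Glo luciferase read after 14−16 h; firefly/renilla normalized; duplicates, ≥2 independent experiments.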

[6] = molecular target: T3, Peroxisome proliferator-activated receptor gamma (Homo sapiens) (UniProt P37231); assay: Agonist activity against human PPARgamma in human HEK293T cells co-expressing pFR/pRL-Luc assessed as receptor activation at 10 uM incubated for 14 to 16 hrs by hybrid reporter gene assay relative to bexarotene; assay type: cell-based; conditions: filed as agonist, time 14-16 hrs; method in brief: as §2
T3 sequence (whole entry): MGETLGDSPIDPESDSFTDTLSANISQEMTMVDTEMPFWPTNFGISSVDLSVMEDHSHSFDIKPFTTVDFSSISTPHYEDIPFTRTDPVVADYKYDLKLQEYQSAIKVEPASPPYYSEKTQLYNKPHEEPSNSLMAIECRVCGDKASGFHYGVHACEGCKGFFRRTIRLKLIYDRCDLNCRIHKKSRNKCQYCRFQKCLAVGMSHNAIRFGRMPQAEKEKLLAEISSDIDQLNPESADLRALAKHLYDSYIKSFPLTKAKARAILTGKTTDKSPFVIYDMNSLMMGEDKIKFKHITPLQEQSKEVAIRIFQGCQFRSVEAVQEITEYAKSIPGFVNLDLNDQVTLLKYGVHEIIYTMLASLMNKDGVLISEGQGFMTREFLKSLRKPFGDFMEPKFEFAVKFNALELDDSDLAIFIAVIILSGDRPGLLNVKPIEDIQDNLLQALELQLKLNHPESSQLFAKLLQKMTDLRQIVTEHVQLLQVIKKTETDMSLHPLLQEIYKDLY

[7] = Aqueous solubility of compound in pH 8 phosphate buffer incubated for 1 hr by HPLC analysis; assay type: physicochemical; conditions: phosphate buffer, pH 8
Method in brief: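 Solubility was measured with 3 mg compound in 2 mL 0.1 M phosphate buffer, pH 8, shaken 1 h at 37 °C. The mixture was pressed through a Uniprep filter and the dissolved compound in the filtrate quantified by HPLC against an external calibration; three independent experiments.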

[8] = Cmax in mouse at 10 mg/kg, po; assay type: ADME, organism-based; parameters: route oral, dose 10 mg/kg; conditions: in vivo; method in brief: as §1
[9] = molecular target: T4, Nuclear receptor subfamily 1 group I member 3 (Homo sapiens, UniProt Q14994); assay: Agonist activity against human CAR in human HEK293T cells co-expressing pFR/pRL-Luc assessed as receptor activation at 10 uM incubated for 14 to 16 hrs by hybrid reporter gene assay relative to bexarotene; assay type: cell-based; conditions: time 14-16 hrs; method in brief: as §2
T4 sequence (Q14994 whole entry): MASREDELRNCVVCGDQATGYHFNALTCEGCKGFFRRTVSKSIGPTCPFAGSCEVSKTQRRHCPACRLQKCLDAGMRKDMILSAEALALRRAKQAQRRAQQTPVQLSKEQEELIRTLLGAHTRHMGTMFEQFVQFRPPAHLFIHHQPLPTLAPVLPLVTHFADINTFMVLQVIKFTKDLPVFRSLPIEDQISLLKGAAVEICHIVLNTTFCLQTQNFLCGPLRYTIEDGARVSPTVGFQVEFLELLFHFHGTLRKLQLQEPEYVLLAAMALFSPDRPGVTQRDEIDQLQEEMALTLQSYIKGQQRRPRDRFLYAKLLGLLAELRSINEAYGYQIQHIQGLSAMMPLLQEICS

concentration at 3 h [1]: 35000 ng/mL
EC50 [4]: 1600 nM
Activity [5]: 1%
Activity [6]: 2%
solubility at 1 h [7]: 21 µg/mL (≈ 56 µM)
Cmax [8]: 35000 ng/mL
Activity [9]: 5%
Structure (SMILES): O=C(O)CCCc1cc(-c2cc(Cl)cc(Cl)c2)n(-c2ccccc2)n1
Activity [2]: Non-Toxic
IC50 [3]: > 100000 nM
